Measured values reported in ChEMBL document CHEMBL1139384, “First Cdc7 kinase inhibitors: pyrrolopyridinones as potent and orally active antitumor agents. 2. Lead discovery” (J Med Chem, 2009).
Calls of active or inactive are those of the source. No cut-off for these calls is given here.

Experiments:
[1] = molecular target: Fibroblast growth factor receptor 1 (Homo sapiens, UniProt P11362); test: Inhibition of FGFR1
[2] = molecular target: Mast/stem cell growth factor receptor Kit (Homo sapiens, UniProt P10721); test: Inhibition of KIT
[3] = molecular target: Serine/threonine-protein kinase NIM1 (Homo sapiens, UniProt Q8IY84); test: Inhibition of NIM1
[4] = molecular target: Mitogen-activated protein kinase 11 (Homo sapiens, UniProt Q15759); test: Inhibition of P38beta
[5] = molecular target: Vascular endothelial growth factor receptor 3 (Homo sapiens, UniProt P35916); test: Inhibition of VEGFR3
[6] = system: Hepatocyte; test: Metabolic stability in rat hepatocytes assessed as intrinsic clearance at 1 uM; type: cell-based; conditions: Liver
[7] = Cmax in nu/nu mouse at 10 mg/kg, iv administered as single dose; type: ADME, organism-based; set-up: dose 10 mg/kg, route intravenous; conditions: in vivo
In short: (§1)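 Single iv or oral dose in 5% dextrose to overnight-fasted animals. Nu/Nu mice: males, 3 per route, saphenous bleeds to 24 h. Han-Wistar rats: males, 3 per route, jugular bleeds to 24 h. Beagle dogs: 2 per sex, iv and po crossover 2 weeks apart, jugular bleeds to 48 h. Plasma by LC/MS/MS; noncompartmental parameters, AUC by linear trapezoid with extrapolation.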

[8] = Clearance in nu/nu mouse at 10 mg/kg, iv administered as single dose; type: ADME, organism-based; set-up: dose 10 mg/kg, route intravenous; conditions: in vivo; in short: as §1
[9] = Tmax in nu/nu mouse at 10 mg/kg, po administered as single dose; type: ADME, organism-based; set-up: dose 10 mg/kg, route oral; conditions: in vivo
In short: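 Overnight-fasted male Nu/Nu mice got a single 10 mg/kg dose in 5% dextrose, iv or po, three mice per route. Saphenous blood was drawn at 0.083 (iv) or 0.25 (po), 0.5, 1, 6 and 24 h. Plasma was assayed by LC/MS/MS and analysed noncompartmentally. Tmax is the observed peak time, Vss = CL·MRT, and F is the ratio of dose-normalized AUC∞ po/iv.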

[10] = system: A2780; test: Antiproliferative activity against human A2780 cells after 72 hrs by luciferase based assay; type: functional, cell-based; conditions: Homo sapiens, A2780, 72 h
[11] = Half life in Wistar rat at 10 mg/kg, iv administered as single dose; type: ADME, organism-based; set-up: dose 10 mg/kg, route intravenous; conditions: in vivo; in short: as §1
[12] = Cmax in Beagle dog at 5 mg/kg, iv administered as single dose; type: ADME, organism-based, Canis lupus familiaris; set-up: dose 5 mg/kg, route intravenous; conditions: in vivo; in short: as §1
[13] = Clearance in Beagle dog at 5 mg/kg, iv administered as single dose; type: ADME, organism-based, Canis lupus familiaris; set-up: dose 5 mg/kg, route intravenous; conditions: in vivo; in short: as §1
[14] = AUC (0 to infinity) in Beagle dog at 10 mg/kg, po administered as single dose; type: ADME, organism-based, Canis lupus familiaris; set-up: time infinity, dose 10 mg/kg, route oral; conditions: plasma; in short: as §1
[15] = Antiproliferative activity against human […] cells after 72 hrs by luciferase based assay; type: functional, cell-based
In short: (§2)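 Cells seeded at 2500–5000/well in complete medium (RPMI1640, McCoy's or DMEM with 10% FCS, by line); compound added after 24 h, 72 h at 37 °C, 5% CO2.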

[16] = system: L-363; test: Antiproliferative activity against human L363 cells after 72 hrs by luciferase based assay; type: functional, cell-based; conditions: L-363, 72 h; in short: as §2
[17] = Antiproliferative activity against human SW403 cells after 72 hrs by luciferase based assay; type: functional, cell-based; conditions: SW-403, 72 h; in short: as §2
[18] = Antiproliferative activity against human NCI-H929 cells after 72 hrs by luciferase based assay; type: functional, cell-based; conditions: NCI-H929, 72 h; in short: as §2
[19] = system: OPM-2; test: Antiproliferative activity against human OPM2 cells after 72 hrs by luciferase based assay; type: functional, cell-based; conditions: OPM-2, 72 h; in short: as §2
[20] = system: NHDF; test: Antiproliferative activity against human NHDF cells after 72 hrs by luciferase based assay; type: cell-based
[21] = Antiproliferative activity against mouse NIH/3T3 cells after 72 hrs by luciferase based assay; type: cell-based; conditions: NIH3T3, 72 h; in short: as §2
[22] = molecular target: Cell division cycle 7-related protein kinase (Homo sapiens, UniProt O00311); test: Inhibition of human Cdc7 in human A2780 cells assessed as inhibition of Ser53 phosphorylation of Mcm2 protein at 3 uM up to 24 hrs; type: cell-based
In short: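 Time course in A2780 cells held at 3 µM for up to 24 h. Extracts were made in 50 mmol/L Tris-HCl pH 6.8, 1% SDS, 1 mmol/L DTT with 10 s sonication, loaded at 15 µg per lane, and immunoblotted with antiphosphopeptide antibodies to MCM2 Ser40 and Ser53. Cleaved caspase 3 was also probed.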

[23] = molecular target: Cytochrome P450 2C8 (Homo sapiens, UniProt P10632); test: Inhibition of human CYP2C8; type: ADME
[24] = molecular target: Cytochrome P450 2C19 (Homo sapiens, UniProt P33261); test: Inhibition of human CYP2C19; type: ADME
[25] = molecular target: Cytochrome P450 2D6 (Homo sapiens, UniProt P10635); test: Inhibition of human CYP2D6; type: ADME
[26] = molecular target: Cytochrome P450 3A4 (Homo sapiens, UniProt P08684); test: Inhibition of human CYP3A4; type: ADME
[27] = system: Mus musculus; test: Inhibition of human Cdc7 in human A2780 cells xenografted in CDI nu/nu mouse assessed as inhibition of Ser53 phosphorylation of Mcm2 protein at 60 mg/kg, po first dose administered at 6 hrs and second dose 3 hrs after first dose by Western blot; type: functional, organism-based; set-up: dose 60 mg/kg
In short: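 A2780 human ovarian carcinoma grown subcutaneously in CDI nu/nu mice. Two oral doses of 60 mg/kg were given within 6 h, the second 3 h after the first. Tumors were explanted and analysed by Western blot for MCM2 phosphorylated at Ser40 and Ser53, with total MCM2 and tubulin as loading controls. Vehicle-treated tumors served as controls.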

[28] = system: Mus musculus; test: Inhibition of human Cdc7 in human A2780 cells xenografted in CDI nu/nu mouse assessed as inhibition of Ser40 phosphorylation of Mcm2 protein at 60 mg/kg, po first dose administered at 6 hrs and second dose 3 hrs after first dose by Western blot; type: functional, organism-based; set-up: dose 60 mg/kg
In short: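 Mice bearing A2780 xenografts given two oral doses of 60 mg/kg, the second 3 h after the first, over 6 h, or vehicle. Explanted tumors blotted for Mcm2 phospho-Ser40 and phospho-Ser53, with total MCM2 and tubulin as loading controls.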

[29] = molecular target: Serine/threonine-protein kinase TAO3 (Homo sapiens, UniProt Q9H2K8); test: Inhibition of TAO3
[30] = molecular target: Cyclin-dependent kinase 2 (Homo sapiens, UniProt P24941); test: Inhibition of Cdk2A
[31] = Inhibition of CK2
[32] = molecular target: Tyrosine-protein kinase ABL1 (Homo sapiens, UniProt P00519); test: Inhibition of ABL
[33] = molecular target: RAC-alpha serine/threonine-protein kinase (Homo sapiens, UniProt P31749); test: Inhibition of AKT1
[34] = molecular target: Serine/threonine-protein kinase Chk1 (Homo sapiens, UniProt O14757); test: Inhibition of CHK1
[35] = molecular target: Serine/threonine-protein kinase PLK1 (Homo sapiens, UniProt P53350)
[36] = Tmax in Wistar rat at 20 mg/kg, po administered as single dose; conditions: in vivo
[37] = Half life in Wistar rat at 20 mg/kg, po administered as single dose; conditions: in vivo
[38] = system: Rattus norvegicus; test: AUC (0 to infinity) in Wistar rat at 20 mg/kg, po administered as single dose; conditions: in vivo

Chain of Fibroblast growth factor receptor 1 (P11362 whole entry): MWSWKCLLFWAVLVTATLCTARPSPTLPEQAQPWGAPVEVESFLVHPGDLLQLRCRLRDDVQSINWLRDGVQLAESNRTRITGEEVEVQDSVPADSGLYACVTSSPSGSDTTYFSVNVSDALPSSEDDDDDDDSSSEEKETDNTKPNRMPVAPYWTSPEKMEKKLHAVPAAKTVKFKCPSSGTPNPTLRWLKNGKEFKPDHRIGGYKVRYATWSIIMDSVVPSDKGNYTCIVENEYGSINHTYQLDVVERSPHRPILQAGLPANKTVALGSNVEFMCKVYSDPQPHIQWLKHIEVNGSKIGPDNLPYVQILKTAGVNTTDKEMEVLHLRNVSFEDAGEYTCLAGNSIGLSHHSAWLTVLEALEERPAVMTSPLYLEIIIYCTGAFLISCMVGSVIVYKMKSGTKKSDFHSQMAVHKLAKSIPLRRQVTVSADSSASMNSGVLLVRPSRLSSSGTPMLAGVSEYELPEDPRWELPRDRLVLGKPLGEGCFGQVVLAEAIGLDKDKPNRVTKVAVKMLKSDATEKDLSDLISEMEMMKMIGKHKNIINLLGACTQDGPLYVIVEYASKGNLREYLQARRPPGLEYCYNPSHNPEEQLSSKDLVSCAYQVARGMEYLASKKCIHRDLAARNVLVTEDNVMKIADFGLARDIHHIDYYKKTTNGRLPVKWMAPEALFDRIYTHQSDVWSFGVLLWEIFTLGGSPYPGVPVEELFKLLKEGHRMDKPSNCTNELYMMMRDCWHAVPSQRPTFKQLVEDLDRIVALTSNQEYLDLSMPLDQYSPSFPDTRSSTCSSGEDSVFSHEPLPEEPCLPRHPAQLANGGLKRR
Chain of Serine/threonine-protein kinase NIM1 (Q8IY84 whole entry): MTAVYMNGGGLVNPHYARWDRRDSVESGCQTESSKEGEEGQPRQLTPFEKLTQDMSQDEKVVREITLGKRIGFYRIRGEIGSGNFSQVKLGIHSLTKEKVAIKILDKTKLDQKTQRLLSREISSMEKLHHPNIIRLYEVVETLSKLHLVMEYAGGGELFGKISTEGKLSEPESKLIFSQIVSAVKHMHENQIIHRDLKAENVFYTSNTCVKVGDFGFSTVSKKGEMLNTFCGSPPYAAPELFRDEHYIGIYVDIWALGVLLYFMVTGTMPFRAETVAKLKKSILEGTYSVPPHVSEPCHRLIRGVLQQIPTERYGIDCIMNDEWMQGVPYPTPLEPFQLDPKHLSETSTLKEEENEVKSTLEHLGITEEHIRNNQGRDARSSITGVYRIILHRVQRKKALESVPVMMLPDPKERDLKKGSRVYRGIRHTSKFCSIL
Chain of Tyrosine-protein kinase ABL1 (P00519 whole entry): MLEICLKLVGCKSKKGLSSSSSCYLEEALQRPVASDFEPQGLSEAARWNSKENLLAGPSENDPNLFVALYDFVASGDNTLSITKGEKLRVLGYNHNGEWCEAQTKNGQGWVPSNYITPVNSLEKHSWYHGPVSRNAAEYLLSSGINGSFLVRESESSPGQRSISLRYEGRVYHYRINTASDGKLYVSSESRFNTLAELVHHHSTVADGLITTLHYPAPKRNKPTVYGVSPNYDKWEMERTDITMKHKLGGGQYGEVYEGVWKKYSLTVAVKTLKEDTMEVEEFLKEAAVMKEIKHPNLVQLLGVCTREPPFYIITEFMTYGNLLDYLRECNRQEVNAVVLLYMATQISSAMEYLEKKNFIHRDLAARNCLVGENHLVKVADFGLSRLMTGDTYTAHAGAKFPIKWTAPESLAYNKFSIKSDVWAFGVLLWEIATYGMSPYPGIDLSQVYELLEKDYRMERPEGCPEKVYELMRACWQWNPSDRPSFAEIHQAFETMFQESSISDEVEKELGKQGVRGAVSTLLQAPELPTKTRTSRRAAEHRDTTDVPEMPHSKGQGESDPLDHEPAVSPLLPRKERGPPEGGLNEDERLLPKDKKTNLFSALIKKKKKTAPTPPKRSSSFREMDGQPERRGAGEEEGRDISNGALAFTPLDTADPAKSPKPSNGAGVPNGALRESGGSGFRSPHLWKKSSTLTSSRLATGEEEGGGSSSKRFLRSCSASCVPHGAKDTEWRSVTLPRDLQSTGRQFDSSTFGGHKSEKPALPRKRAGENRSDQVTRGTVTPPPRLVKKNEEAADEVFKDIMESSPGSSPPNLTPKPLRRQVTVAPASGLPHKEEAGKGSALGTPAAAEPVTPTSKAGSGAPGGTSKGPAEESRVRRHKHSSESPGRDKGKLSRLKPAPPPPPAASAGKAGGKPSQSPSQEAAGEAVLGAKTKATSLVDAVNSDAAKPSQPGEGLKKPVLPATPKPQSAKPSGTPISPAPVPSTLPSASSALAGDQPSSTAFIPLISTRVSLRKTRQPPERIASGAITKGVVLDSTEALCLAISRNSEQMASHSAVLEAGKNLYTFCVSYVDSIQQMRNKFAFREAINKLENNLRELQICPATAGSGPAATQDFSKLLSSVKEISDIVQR
Chain of Mast/stem cell growth factor receptor Kit (P10721 whole entry): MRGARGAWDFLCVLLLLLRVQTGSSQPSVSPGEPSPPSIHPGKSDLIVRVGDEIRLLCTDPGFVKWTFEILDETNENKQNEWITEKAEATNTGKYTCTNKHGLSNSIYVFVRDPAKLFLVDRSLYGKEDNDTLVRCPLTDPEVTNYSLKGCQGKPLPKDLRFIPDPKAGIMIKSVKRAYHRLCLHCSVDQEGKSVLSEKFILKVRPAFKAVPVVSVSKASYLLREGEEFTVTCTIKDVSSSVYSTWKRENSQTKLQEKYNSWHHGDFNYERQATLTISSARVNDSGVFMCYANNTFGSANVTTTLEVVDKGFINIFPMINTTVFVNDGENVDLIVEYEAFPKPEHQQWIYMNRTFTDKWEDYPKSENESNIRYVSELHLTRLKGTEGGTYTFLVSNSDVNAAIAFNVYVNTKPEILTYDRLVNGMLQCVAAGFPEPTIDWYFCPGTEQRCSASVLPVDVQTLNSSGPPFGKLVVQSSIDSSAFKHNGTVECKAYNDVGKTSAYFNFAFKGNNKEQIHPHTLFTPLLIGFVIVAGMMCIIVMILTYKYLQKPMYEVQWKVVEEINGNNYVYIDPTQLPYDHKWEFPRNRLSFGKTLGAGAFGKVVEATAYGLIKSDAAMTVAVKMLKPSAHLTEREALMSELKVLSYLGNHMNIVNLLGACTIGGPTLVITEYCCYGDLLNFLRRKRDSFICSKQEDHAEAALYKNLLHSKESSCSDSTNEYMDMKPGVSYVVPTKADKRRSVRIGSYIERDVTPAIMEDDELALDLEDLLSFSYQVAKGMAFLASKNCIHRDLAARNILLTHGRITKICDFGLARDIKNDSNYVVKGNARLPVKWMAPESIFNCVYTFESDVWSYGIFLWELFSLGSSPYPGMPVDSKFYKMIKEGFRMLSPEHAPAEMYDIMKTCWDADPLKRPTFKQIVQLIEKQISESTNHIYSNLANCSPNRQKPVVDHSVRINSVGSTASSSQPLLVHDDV
Chain of Cell division cycle 7-related protein kinase (O00311 whole entry, looked up): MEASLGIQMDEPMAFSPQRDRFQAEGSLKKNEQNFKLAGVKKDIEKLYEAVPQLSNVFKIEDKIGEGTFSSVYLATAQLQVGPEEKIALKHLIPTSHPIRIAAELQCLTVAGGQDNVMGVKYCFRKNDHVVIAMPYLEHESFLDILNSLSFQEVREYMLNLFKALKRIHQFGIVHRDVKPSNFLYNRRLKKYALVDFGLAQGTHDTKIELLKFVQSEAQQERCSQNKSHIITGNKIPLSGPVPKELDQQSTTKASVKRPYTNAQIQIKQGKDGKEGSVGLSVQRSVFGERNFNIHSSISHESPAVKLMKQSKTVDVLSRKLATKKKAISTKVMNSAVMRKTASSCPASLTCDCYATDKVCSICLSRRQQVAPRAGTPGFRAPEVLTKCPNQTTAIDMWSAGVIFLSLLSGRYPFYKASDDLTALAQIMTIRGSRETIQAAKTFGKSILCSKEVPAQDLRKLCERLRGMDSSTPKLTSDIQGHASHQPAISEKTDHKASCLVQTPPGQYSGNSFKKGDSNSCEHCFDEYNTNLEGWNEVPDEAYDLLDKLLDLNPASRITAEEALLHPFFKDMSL
Chain of Serine/threonine-protein kinase TAO3 (Q9H2K8 whole entry): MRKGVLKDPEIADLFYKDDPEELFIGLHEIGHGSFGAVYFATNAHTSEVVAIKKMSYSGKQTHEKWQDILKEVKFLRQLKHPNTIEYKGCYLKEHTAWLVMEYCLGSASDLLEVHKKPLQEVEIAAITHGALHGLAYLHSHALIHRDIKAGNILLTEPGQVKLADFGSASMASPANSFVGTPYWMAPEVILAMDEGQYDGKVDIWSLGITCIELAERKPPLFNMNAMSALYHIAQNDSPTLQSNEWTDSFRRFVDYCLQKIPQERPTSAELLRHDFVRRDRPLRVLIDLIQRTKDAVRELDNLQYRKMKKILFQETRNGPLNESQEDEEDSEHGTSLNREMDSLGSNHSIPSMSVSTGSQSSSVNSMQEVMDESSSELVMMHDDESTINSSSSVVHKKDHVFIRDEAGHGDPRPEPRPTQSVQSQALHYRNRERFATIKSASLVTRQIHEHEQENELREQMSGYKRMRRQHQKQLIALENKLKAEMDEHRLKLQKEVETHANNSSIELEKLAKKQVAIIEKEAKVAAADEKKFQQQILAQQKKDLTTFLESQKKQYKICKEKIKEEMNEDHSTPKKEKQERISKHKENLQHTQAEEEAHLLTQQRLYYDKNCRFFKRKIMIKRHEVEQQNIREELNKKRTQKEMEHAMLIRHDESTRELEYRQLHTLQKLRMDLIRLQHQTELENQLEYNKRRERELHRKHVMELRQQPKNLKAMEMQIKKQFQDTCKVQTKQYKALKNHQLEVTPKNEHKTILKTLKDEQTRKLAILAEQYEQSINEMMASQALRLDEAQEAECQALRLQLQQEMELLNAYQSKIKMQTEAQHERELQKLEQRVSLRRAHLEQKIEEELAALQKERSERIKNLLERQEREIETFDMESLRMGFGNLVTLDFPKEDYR

Q: Which IC50 [1] does the source give for `Nc1nccc(-c2cc3c([nH]2)[C@@H](CCF)CNC3=O)n1` here?
A: > 4 µM

Q: And the IC50 [2]?
A: > 4 µM

Q: What about the IC50 [3] of the same compound?
A: > 4 µM

Q: What about the IC50 [4] of the same compound?
A: > 4 µM

Q: What about the IC50 [5] of the same compound?
A: > 4 µM

Q: And the CL (mL.min-1.kg-1) [6]?
A: 5

Q: And the Cmax [7]?
A: 20.3 µM

Q: And the clearance [8]?
A: 61.7 mL/min/kg

Q: And the Tmax [9]?
A: 30 min

Q: What about the IC50 [10] of the same compound?
A: 0.5 µM

Q: And the half-life [11]?
A: 78 min

Q: And the Cmax [12]?
A: 8.9 µM

Q: And the clearance [13]?
A: 53.3 mL/min/kg

Q: And the AUC(0-inf) [14]?
A: 6.4 µM·h

Q: And the IC50 [15]?
A: 0.4 µM

Q: And the IC50 [16]?
A: 1.3 µM

Q: What about the IC50 [17] of the same compound?
A: 0.6 µM

Q: What about the IC50 [18] of the same compound?
A: 1.2 µM

Q: And the IC50 [19]?
A: 3.7 µM

Q: What about the IC50 [20] of the same compound?
A: 1.6 µM

Q: And the IC50 [21]?
A: 2.5 µM

Q: What about the Activity [22] of the same compound?
A: Active

Q: And the Activity [23]?
A: Not Active

Q: And the Activity [24]?
A: Not Active

Q: And the Activity [25]?
A: Not Active

Q: What about the Activity [26] of the same compound?
A: Not Active

Q: What about the Activity [27] of the same compound?
A: Active

Q: What about the Activity [28] of the same compound?
A: Active

Q: And the IC50 [29]?
A: 0.126 µM

Q: And the IC50 [30]?
A: 0.138 µM

Q: What about the IC50 [31] of the same compound?
A: 0.359 µM

Q: What about the IC50 [32] of the same compound?
A: > 4 µM

Q: What about the IC50 [33] of the same compound?
A: > 4 µM

Q: What about the IC50 [34] of the same compound?
A: > 4 µM

Q: And the IC50 [35]?
A: 0.574 µM

Q: And the Tmax [36]?
A: 18 min

Q: And the half-life [37]?
A: 372 min

Q: And the AUC [38]?
A: 18.9 µM·h
